Rows were chosen to be rich in hits. Some 2.2% of all compounds tested hit in one or more screens of this group.
NR2E3 ag-1: agonists of human nuclear receptor NR2E3; GST-NR2E3/biotin-RetCOR TR-FRET, 1536-well; inhibition of corepressor binding, % at 4.78 µM; 320,000 tested, 0.12% active;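 active means percent inhibition above the cutoff of mean plus 3 SD of all tested compounds, set per screening campaign, cut at about 20% in these data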;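 further: 0% = DMSO wells and 100% = biotin wells as full block of FRET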
Target sequence (Q9Y5X4 whole entry, looked up): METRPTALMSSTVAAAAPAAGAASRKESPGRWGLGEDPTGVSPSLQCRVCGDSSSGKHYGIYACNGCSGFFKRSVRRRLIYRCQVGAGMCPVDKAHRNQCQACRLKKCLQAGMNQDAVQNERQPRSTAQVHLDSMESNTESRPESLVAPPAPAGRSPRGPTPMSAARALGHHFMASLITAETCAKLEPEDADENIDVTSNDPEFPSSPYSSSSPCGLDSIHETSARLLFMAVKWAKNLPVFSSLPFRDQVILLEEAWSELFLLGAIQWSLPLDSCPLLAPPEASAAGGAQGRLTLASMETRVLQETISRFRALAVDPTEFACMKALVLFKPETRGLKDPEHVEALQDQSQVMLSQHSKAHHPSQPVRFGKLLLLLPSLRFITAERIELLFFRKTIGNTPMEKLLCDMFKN
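Material: NR2E3–RetCOR corepressor complex | Quantity: 1.35 nM GST-tagged NR2E3 final | Schedule: 5 h at 4 °C | Replication: Singlicate compound wells | Reagent: RetCOR corepressor, biotinylated, 7 nM | Controls: Biotin wells as high control, 0.6% DMSO wells as low control | Signal: TR-FRET, Eu(K)-anti-GST donor, streptavidin-D2 acceptor, ex 340, em 617/671 nm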
GalR3 antag: human GalR3 antagonism. O60755. HEK293 GalR3-CNG cAMP membrane potential fluorescence; galR3 body fused to GalR1 C-terminus. inhibition, % at 3 µM. 360,000 tested, 0.44% active. AID 651719;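 active means inhibition above the screen-wide average plus 3 SD, cut at about 13% in these data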;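 further: forskolin and galanin both at EC90 stimulate the cells; cAMP rise reported by CNG channel membrane potential dye signal; 0% = forskolin plus galanin with DMSO and 100% = forskolin alone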
NR2E3 ag-2: human photoreceptor-specific nuclear receptor agonism; CHO-S Gal4-NCOR/VP16-NR2E3 two-hybrid, luciferase; inhibition of corepressor binding, % at 3.98 µM; 360,000 tested, 0.35% active;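 active means inhibition above the mean of all tested compounds plus 3 SD, cut at about 70% in these data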;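 further: 0% = DMSO with NR2E3 transfected cells and 100% = cells lacking NR2E3 construct; higher means lower luciferase signal from less NR2E3 corepressor binding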
V-ATPase pHluor: yeast V-ATPase proton transport regulation by pHLuorin. S. cerevisiae, pHLuorin cytosolic pH fluorescence. response, % at 10 µM. 350,000 tested, 0.37% active; in the data active means response mostly above about 7.3%, no sharp cut-off; inactive means mostly below about 5.4%; further: actives read high
Env fusion inh: inhibitors of HIV Env-mediated cell fusion; HeLa-JRFL Env/CEM21 cell fusion, luciferase; inhibition, % at 12.3 µM; 360,000 tested, 1.1% active; AID 651610;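 active means mean replicate inhibition score of at least 50 and every replicate individually at or above 50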;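 further: 0% = plate neutral controls and 100% = maraviroc near 300 nM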
GAA850 FXN act: activators of GAA850 frataxin (FXN) promoter; HEK293 lucGAA850 FXN promoter luciferase reporter, 24 h; percent of 10 µM SAHA response; activation, % at 6 µM; 360,000 tested, 0.56% active;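 active means activation above the average of all compounds screened plus 3 SD, cutoff fixed separately per campaign, cut at about 7.5% in these data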;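 further: 0% = DMSO wells and 100% = 10 µM SAHA wells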
* marks the source's active call; other numbers are inactive results; x = no result shown; [ ] = dose if it differs, or a comment.

SMILES | NR2E3 ag-1 | GalR3 antag | NR2E3 ag-2 | V-ATPase pHluor | Env fusion inh | GAA850 FXN act
CS(=O)(=O)N(CC(=O)NCCSC1CCCCC1)c1ccc2c(c1)OCO2 | -4 | 1 | -22 | 24* | x | 2
COc1ccccc1-c1nnc(Sc2nc([N+](=O)[O-])nn2C)o1 | 0 | -4 | 6 | 2 | 126* | -13
Cc1ccc(OCC(=O)Oc2c(C)cccc2C)cc1 | 1 | -6 | -29 | -1 | -27 | -2
Cc1cc(SCn2nnc3ccccc3c2=O)nc2ccccc12 | -4 | -4 | -10 | -2 | 5 | 2
CO[C@H]1CN(C)C(=O)c2cc(NC(=O)C3CC3)ccc2OC[C@H](C)N(C(=O)c2ccncc2)C[C@@H]1C | x | x | x | x | -14[16.7 µM] | x
C[C@H]1CN([C@@H](C)CO)C(=O)c2c(c3ccccc3n2C)-c2ccccc2CO[C@@H]1CN(C)C(=O)Cc1ccccc1 | x | x | x | x | 59*[16.7 µM] | x
O=C(N/N=C/c1sc(N2CCOCC2)nc1-c1ccccc1)c1cccc(S(=O)(=O)N2CCOCC2)c1 | 7 | 0 | 14 | -4 | 88* | -6
C/C=C/c1ccc2c(c1)O[C@H](CN(C)C(=O)NC1CCCCC1)[C@H](C)CN([C@@H](C)CO)S2(=O)=O | x | x | x | x | 56*[16.7 µM] | x
Cc1c(C)c(C)c(S(=O)(=O)N2CCSCC2)c(C)c1C | -2 | 3 | 19 | 20* | 10 | 0
Cc1nnsc1NC(=O)OCc1ccc(C(C)(C)C)cc1 | -6 | 36* | 68 | -5 | x | -3
CC1=Nc2ccccc2N=C(NC(=O)c2ccccc2)C1c1ccc(Cl)cc1 (stereo not drawn) | 3 | -4 | -47 | -2 | 69* | 3
C[n+]1c2n(c3ccccc31)N=C(c1ccc(Br)cc1)CS2 | -2 | -4 | -35 | 0 | 32 | 1
O=C(Cc1ccccc1)N[C@H]1C=C[C@@H](CC(=O)N2CCOCC2)O[C@H]1CO | x | x | x | x | 2[16.7 µM] | x
CCOC(=O)[C@H]1[C@H]2COc3ccc(OC)cc3[C@@H]2N2C(=O)CN(Cc3ccc(Cl)cc3)C(=O)[C@@]12C | 2 | -8 | -6 | -2 | 63* | -3
COc1cc(/C=C/C(=O)Nc2nnc(CC(C)C)s2)cc(OC)c1OC | -2 | 5 | -13 | 0 | 57* | 1
Cc1ccc(S(=O)(=O)Nc2ccc3c(c2)C(=O)N([C@H](C)CO)C[C@H](C)[C@@H](CN(C)S(C)(=O)=O)OCCCC[C@H](C)O3)cc1 | x | x | x | x | -14[16.7 µM] | x
CCS(=O)(=O)N1CCC(c2nc(-c3ccc(C(F)(F)F)cc3)no2)CC1 | -8 | -5 | 0 | 5 | 56* | -1
O=C(NCCNS(=O)(=O)c1ccccc1Cl)c1cc(OCC(F)(F)F)ccc1OCC(F)(F)F | 0 | -1 | -10 | -7 | -106 | -1
CC(C)=CCNc1ncnc2c1c(C#N)cn2C1OC(CO)C(O)C1O (stereo not drawn) | x | -3 | -2 | -1 | 58* | -2
c1cnc2ncc3sccc3c2c1 | -5 | -2 | -20 | -4 | 0 | -1
CN(Cc1nc2ccccc2c(=O)[nH]1)C(=O)c1ccc(S(=O)(=O)N(C)C)cc1 | 0 | -7 | 11 | -2 | -60 | 5
CCCS(=O)(=O)NC(=O)C1(C)CCN(C(=O)COc2ccc(Cl)cc2Cl)C1 (stereo not drawn) | x | -2 | -28 | x | 56* | 0
O=C(CCNC(=O)c1ccccc1Cl)NCCC1=CCCCC1 | 1 | -2 | -6 | 0 | 58* | 3
C[C@@H]1CN([C@@H](C)CO)C(=O)c2cc(NC(=O)c3ccccc3)ccc2O[C@@H](C)CCCCO[C@H]1CN(C)C(=O)NC1CCCCC1 | x | x | x | x | 41[16.7 µM] | x
COCCCNC(=O)Cn1c(=O)oc2cc(S(=O)(=O)N3CC(C)CC(C)C3)ccc21 (stereo not drawn) | 0 | 1 | 9 | 20* | -13 | -1
COC(=O)C[C@H]1CC[C@@H]2[C@H](COc3ccc(NC(=O)Nc4ccc(C)cc4)cc3C(=O)N2C)O1 | x | x | x | x | -36[16.7 µM] | x

Screens deposited in PubChem BioAssay by several laboratories.
